Source: PubChem (NMMLSC)
An excerpt weighted towards active compounds, which were near 0.96% of everything screened.
RPL19A TOR yeast: yeast TOR pathway RPL19A-GFP modulation; S. cerevisiae RPL19A-GFP strain, flow cytometry, 3 h; hits give low values; percent response vs DMSO, % at 10 µM; actives 0.3% (n = 330,000);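 active = percent response vs DMSO below 50%; inconclusive = fewer than 70 events counted for the yeast strain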;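 note: median channel GFP fluorescence of the barcoded RPL19A-GFP strain; ratio of sample median GFP to plate DMSO average so 100% = DMSO; lower means less RPL19A-GFP as with rapamycin TOR inhibition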
T cell modulator: T cell immune modulators affecting CD8 T cell-vesicle binding; response (vesicle binding), % at 7 µM; AID 2052; 2C CD8+ T cell-vesicle binding, flow cytometry; hits give low values; actives 0.068% (n = 330,000);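 active = response, share of CD8 T cells binding vesicles, and their 90th percentile fluorescence all below set limits, cut at about 80% in these data, passing the limit was not always enough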;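 note: values below 100% mean blocked vesicle binding to the CD8+ T cells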
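Material: murine 2C transgenic CD8+ T lymphocytes / Also added: QL9-peptide-loaded Drosophila micro-vesicles bearing Ld, ICAM-1 and B7-1 / Schedule: binding step 1.5 h, 37 °C, antibody labelling 20 min, ice / Signal: flow cytometry, PE anti-B7-1 (FL2) versus Alexa647 anti-CD8 (FL8), PFA-fixed / Evaluation: percent CD8+ FL2 mean versus row control / Benchmarks: naked versus QL9-loaded vesicles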
AGP1 TOR yeast: yeast TOR pathway AGP1-GFP modulation | S. cerevisiae AGP1-GFP multiplex flow cytometry, 3 h; GFP as percent of DMSO wells | actives 0.02% (n = 320,000) | AID 2066 | GFP response vs DMSO, % at 10 µM;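 active = GFP response relative to DMSO above a set limit, near screen average plus 3 SD, cut at about 150% in these data; inconclusive = fewer than 70 cells counted for the yeast strain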;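 note: median GFP channel fluorescence of the gated AGP1 strain per well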
MEP2-GFP yeast: alters MEP2-GFP fluorescence in TOR pathway yeast screen | S. cerevisiae MEP2-GFP strain, flow cytometry GFP, 3 h; 100% = DMSO control level | GFP response vs DMSO, % at 10 µM | actives 0.51% (n = 330,000);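 active = GFP response versus DMSO above a set limit, roughly screen mean plus 3 SD, cut at about 180% in these data; inconclusive = fewer than 70 cells counted for a yeast strain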;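 note: median GFP fluorescence of the barcode-gated MEP2-GFP cells per well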
CIT2 TOR yeast: alters CIT2-GFP fluorescence in TOR pathway yeast screen; S. cerevisiae CIT2-GFP strain, flow cytometry, 3 h; 100 means same as DMSO wells; GFP response vs DMSO, % at 10 µM; actives 0.065% (n = 320,000);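 active = GFP response relative to DMSO above a set limit, near the screen mean plus 3 SD, cut at about 150% in these data; inconclusive = Fewer than 70 cells measured for a yeast strain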;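 note: ratio of well median GFP fluorescence to mean of DMSO wells on the plate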
LAP4-GFP MLPCN: modulators of TOR pathway LAP4-GFP in S. cerevisiae | S. cerevisiae LAP4-GFP multiplex, flow cytometry GFP, 3 h; median GFP as percent of DMSO wells | GFP response vs DMSO, % at 10 µM | actives 0.34% (n = 320,000) | AID 2023;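 active = GFP response vs DMSO above a set limit, about the screen mean plus 3 SD, cut at about 150% in these data; inconclusive = under 70 cell events counted for the yeast strain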
Active calls of the source: *; i = inactive; ? = inconclusive; . = no result shown; [ ] = dose if it differs, or a comment.

SMILES	RPL19A TOR yeast	T cell modulator	AGP1 TOR yeast	MEP2-GFP yeast	CIT2 TOR yeast	LAP4-GFP MLPCN
Cc1c(NC(=O)CN2C(=O)NC(C)(c3ccc(Cl)cc3)C2=O)c(=O)n(-c2ccccc2)n1C (configuration not stated)	94	472	106	93	97	104
Cc1ccc(NC(=O)CCn2cnc3ccccc3c2=O)cc1	98	214	103	98	89	95
Cc1cc(Cl)c(OCCCN2CCCCC2)c(Br)c1	102	72*	101	99	106	92
CC(C)c1ccccc1NC(=O)CC1(CC(=O)O)CCCC1	100	438	103	103	117	101
O=C(CC1S/C(=N/N=C2CCCCCC2)NC1=O)Nc1ccccc1C(F)(F)F (configuration not stated)	46*[may fluoresce violet]	206	?	182*[may fluoresce violet]	?	71
Cc1ccc(NC(=O)c2cc(-n3cnnc3)ccc2Cl)cc1	108	452	94	98	104	105
Cc1cccc(NC(=O)C2CCCN(S(=O)(=O)c3ccc4c(c3)oc(=O)n4C)C2)c1 (configuration not stated)	45*[may fluoresce violet]	367	?	202*[may fluoresce violet]	?	93
O=C(O)c1ccc2ccc3ccccc3c2c1	91	907	104	205*	110	139
Cc1cc(C)nc(/N=C(/NC(=O)c2ccccc2)Nc2ccccc2)n1	33*[may fluoresce violet]	307	.	444*[may fluoresce violet]	?	101
COc1cccc(C(=O)Nc2ccc3nc(N4CCN(c5ncccn5)CC4)cc(C)c3c2)c1OC	18*[may fluoresce violet]	177	?	272*[may fluoresce violet]	?	71
CCCCC[C@H](O)/C=C/[C@@H]1[C@@H](CCCCCCC(=O)O)[C@@H](O)C[C@H]1O	81	328	109	150	101	175*
Cc1ccc(/C=N/NC(=O)c2ccccn2)s1	81	279	106	200*	110	140
O=C(NCCCN1CCCCC1)C1CCN(S(=O)(=O)N2CCC3(CC2)OCCO3)CC1	36*[may fluoresce violet]	i	?	154	?	90
O=C(NNS(=O)(=O)c1ccccc1)C1CCCCC1	46*[may fluoresce violet]	220	?	241*[may fluoresce violet]	?	80
O=C(Nc1ccc(S(=O)(=O)N2CCCCC2)cc1)C1CCCCC1	61	220	17	256*[may fluoresce violet]	?	83
NCCSc1c(-c2ccc(F)cc2)[nH]c2ccccc12	74	i	25	616*[may fluoresce violet]	?	101
Nc1c(C(=O)OCC(=O)Nc2cccc([N+](=O)[O-])c2)[nH]c(=O)[nH]c1=O	103	322	102	112	104	96
COc1ccc(OC)c(N=c2ssnc2Cl)c1	92	313	92	92	82	131
Nc1nc(-c2ccccc2)c(C(=O)Nc2ccccc2)s1	16*[may fluoresce violet]	870	?	?	?	133
CNc1sc(C(=O)c2ccc(F)cc2)c(N)c1-c1nc2ccccc2s1	96	704	42	97	?	153*[may fluoresce violet]
COc1ccc(C2CC(c3ccccc3C)n3nc(N)nc3N2)cc1 (configuration not stated)	102	81	105	111	111	99
O=C1c2cccc3c2[C@H](CCC3)CN1[C@@H]1CN2CCC1CC2	97	192	89	90	98	104
O=[N+]([O-])c1ccc(S(=O)(=O)N/N=C/c2ccsc2)cc1	103	276	92	103	86	82
CN1CCN(C(c2ccc(Cl)cc2)c2cc(Cl)c3cccnc3c2O)CC1 (configuration not stated)	65	342	38	140	80	164*
COc1cc(NC(=O)C/C(C)=N/NC(=O)c2ccccn2)c(OC)cc1Cl	48*[may fluoresce violet]	248	?	324*[may fluoresce violet]	?	84
CC1CC(C)CN(CCCNC(=O)c2cc3c(=O)[nH]c4ccccc4c3n2C)C1 (configuration not stated)	105	418	102	104	81	99
CN1C2CCC1CC(NS(=O)(=O)c1ccc(C#N)cc1)C2 (configuration not stated)	101	194	105	99	90	92
CC1CN(C(=O)COC(=O)c2ccc3ncsc3c2)CC(C)O1 (configuration not stated)	102	358	103	106	109	95
COc1cccc(CNS(=O)(=O)c2c(C)[nH]c(C)c2C(=O)N2CCCC2)c1	91	258	93	100	93	93
C#CC[N+]1(CC#Cc2ccccc2)CCOCC1	38*[may fluoresce violet]	581	?	194*[may fluoresce violet]	?	99
